Measured values as given in ChEMBL document CHEMBL1157699, “New small-size peptides possessing antifungal activity” (Bioorg Med Chem, 2010).
Residues, ends and D or L forms follow the SMILES beside them.

Assays:
[1] = test system: Cryptococcus neoformans; assay: Antifungal activity against Cryptococcus neoformans ATCC 32264 assessed as inhibition of fungal growth at 200 uM after 48 hrs by microbroth dilution method; type: functional; conditions: ATCC 32264, 48 h
In short: (§1)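 Cryptococcus run by CLSI M-27 A2 microbroth dilution in RPMI-1640. Peptide was diluted from DMSO stock to final 200, 100, 50, 25, 12.5, 6.25 and 3.125 µM. Inoculum was 1–5 × 10^3 CFU/ml from 24 h, 35 °C Sabouraud-chloramphenicol slants. Incubation was 48 h at 35 °C, moist and dark. % inhibition was taken from OD405 against a DMSO-containing growth control. Amphotericin B served as the positive control; tests in duplicate.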

[2] = test system: Cryptococcus neoformans; assay: Antifungal activity against Cryptococcus neoformans ATCC 32264 assessed as inhibition of fungal growth at 100 uM after 48 hrs by microbroth dilution method; type: functional; conditions: ATCC 32264, 48 h; in short: as §1
[3] = test system: Cryptococcus neoformans; assay: Antifungal activity against Cryptococcus neoformans ATCC 32264 assessed as inhibition of fungal growth at 50 uM after 48 hrs by microbroth dilution method; type: functional; conditions: ATCC 32264, 48 h; in short: as §1
[4] = test system: Cryptococcus neoformans; assay: Antifungal activity against Cryptococcus neoformans ATCC 32264 assessed as inhibition of fungal growth at 25 uM after 48 hrs by microbroth dilution method; type: functional; conditions: ATCC 32264, 48 h; in short: as §1
[5] = test system: Cryptococcus neoformans; assay: Antifungal activity against Cryptococcus neoformans ATCC 32264 assessed as inhibition of fungal growth at 12.5 uM after 48 hrs by microbroth dilution method; type: functional; conditions: ATCC 32264, 48 h; in short: as §1
[6] = test system: Cryptococcus neoformans; assay: Antifungal activity against Cryptococcus neoformans ATCC 32264 assessed as inhibition of fungal growth at 6.25 uM after 48 hrs by microbroth dilution method; type: functional; conditions: ATCC 32264, 48 h; in short: as §1
[7] = test system: Cryptococcus neoformans; assay: Antifungal activity against Cryptococcus neoformans ATCC 32264 assessed as inhibition of fungal growth at 3.125 uM after 48 hrs by microbroth dilution method; type: functional; conditions: ATCC 32264, 48 h; in short: as §1
[8] = test system: Candida albicans; assay: Antifungal activity against Candida albicans ATCC 10231 assessed as inhibition of fungal growth at 200 uM after 24 hrs by microbroth dilution method; type: functional; conditions: ATCC 10231, 24 h
In short: (§2)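 CLSI M-27 A2 broth microdilution in RPMI-1640. Peptides were taken from DMSO stocks to final 200–3.125 µM (twofold series). Inoculum was 1–5 × 10^3 CFU/ml from 24 h Sabouraud-chloramphenicol slant cultures at 35 °C. Plates were incubated 24 h at 35 °C in a moist dark chamber. OD405 was read, and % inhibition was taken against a DMSO-matched growth control. Amphotericin B served as the positive control; duplicates.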

[9] = test system: Candida albicans; assay: Antifungal activity against Candida albicans ATCC 10231 assessed as inhibition of fungal growth at 100 uM after 24 hrs by microbroth dilution method; type: functional; conditions: ATCC 10231, 24 h; in short: as §2
[10] = test system: Candida albicans; assay: Antifungal activity against Candida albicans ATCC 10231 assessed as inhibition of fungal growth at 50 uM after 24 hrs by microbroth dilution method; type: functional; conditions: ATCC 10231, 24 h; in short: as §2
[11] = test system: Candida albicans; assay: Antifungal activity against Candida albicans ATCC 10231 assessed as inhibition of fungal growth at 25 uM after 24 hrs by microbroth dilution method; type: functional; conditions: ATCC 10231, 24 h; in short: as §2
[12] = test system: Candida albicans; assay: Antifungal activity against Candida albicans ATCC 10231 assessed as inhibition of fungal growth at 12.5 uM after 24 hrs by microbroth dilution method; type: functional; conditions: ATCC 10231, 24 h; in short: as §2
[13] = test system: Cryptococcus neoformans; assay: Antifungal activity against Cryptococcus neoformans ATCC 32264 assessed as inhibition of fungal growth after 48 hrs by microbroth dilution method; type: functional; conditions: ATCC 32264, 48 h; for MIC: read-out: MIC100; in short: as §1
[14] = test system: Candida albicans; assay: Antifungal activity against Candida albicans ATCC 10231 assessed as inhibition of fungal growth after 24 hrs by microbroth dilution method; type: functional; conditions: ATCC 10231, 24 h; for MIC: read-out: MIC100; in short: as §2
[15] = Toxicity in Poecilia reticulata assessed as mortality at 16.4 ug/ml after 72 hrs; type: organism-based; conditions: in vivo, read-out: Activity
In short: (§3)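 Acute toxicity in guppy (P. reticulata): 10 fish per concentration held in jars with the test solution for 96 h. Peptide added from aqueous stock diluted in DMSO to the final concentration. Dead fish counted and removed every 24 h, and condition noted. Percent mortality recorded at 96 h. Two experiments, each in triplicate.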

[16] = Toxicity in Poecilia reticulata assessed as mortality at 16.4 ug/ml after 24 hrs; type: organism-based; conditions: in vivo, read-out: Activity; in short: as §3
[17] = Toxicity in Poecilia reticulata assessed as mortality at 16.4 ug/ml after 48 hrs; type: organism-based; conditions: in vivo, read-out: Activity; in short: as §3
[18] = Toxicity in Poecilia reticulata assessed as mortality at 16.4 ug/ml after 96 hrs; type: organism-based; conditions: in vivo, read-out: Activity; in short: as §3
[19] = Toxicity in Poecilia reticulata assessed as mortality at 13.6 ug/ml after 24 hrs; type: organism-based; conditions: in vivo, read-out: Activity; in short: as §3
[20] = Toxicity in Poecilia reticulata assessed as mortality at 13.6 ug/ml after 48 hrs; type: organism-based; conditions: in vivo, read-out: Activity; in short: as §3
[21] = Toxicity in Poecilia reticulata assessed as mortality at 13.6 ug/ml after 72 hrs; type: organism-based; conditions: in vivo, read-out: Activity; in short: as §3
[22] = Toxicity in Poecilia reticulata assessed as mortality at 13.6 ug/ml after 96 hrs; type: organism-based; conditions: in vivo, read-out: Activity; in short: as §3

Compound	inhibition at 200 µM [1] [%]	inhibition at 100 µM [2] [%]	inhibition at 50 µM [3] [%]	inhibition at 25 µM [4] [%]	inhibition at 12.5 µM [5] [%]	inhibition at 6.25 µM [6] [%]	inhibition at 3.125 µM [7] [%]	inhibition at 200 µM [8] [%]	inhibition at 100 µM [9] [%]	inhibition at 50 µM [10] [%]	inhibition at 25 µM [11] [%]	inhibition at 12.5 µM [12] [%]	other results
C[C@H](NC(=O)[C@H](C)NC(=O)[C@@H](N)CCCNC(=N)N)C(=O)N[C@@H](CCCCN)C(N)=O (H-RAAK-NH2)	78.6	69.7	67.5	39.1	26.3	14.1	0						
C[C@H](NC(=O)[C@H](C)NC(=O)[C@H](C)NC(=O)[C@@H](N)CCCNC(=N)N)C(N)=O (H-RAAA-NH2)	38.4	8.45	8.43	8.9	6.08	4.96	0						
H-RQIRRWWQW-NH2	100	100	100	100	83.3			100	100	100	50.7	19.1	MIC50 [13]: ≤ 12.5 µM; MIC80 [13]: ≤ 12.5 µM; MIC [13]: 25 µM; MIC50 [14]: ≤ 25 µM; MIC [14]: 50 µM; mortality at 72 h, 16.4 ug/ml [15]: 0%; mortality at 24 h, 16.4 ug/ml [16]: 0%; mortality at 48 h, 16.4 ug/ml [17]: 0%; mortality at 96 h, 16.4 ug/ml [18]: 0%
C[C@H](N)C(=O)N[C@@H](C)C(=O)N[C@@H](C)C(=O)N[C@@H](CCCCN)C(N)=O (H-AAAK-NH2)	70.6	62	57.9	43	31.1	0	0						
H-NRRMKWKK-NH2	63.6	34.8	23.3	6.71	6.64			11	4.59	0	0	0	
CC[C@H](C)[C@H](NC(=O)[C@@H](NC(=O)[C@@H](N)CCCNC(=N)N)[C@@H](C)CC)C(=O)N[C@@H](CCCCN)C(N)=O (H-RIIK-NH2)	42	39.7	11.5	20.9	12.6	14.5	8.74						
CC[C@H](C)[C@H](NC(=O)[C@H](C)NC(=O)[C@@H](N)CCCNC(=N)N)C(=O)N[C@@H](CCCCN)C(N)=O (H-RAIK-NH2)	34.6	29.1	0	0	0	0	0						
H-RQIRRWWQWRR-NH2	100	100	100	100	51.2			100	100	100	46.6	22.9	MIC50 [13]: ≤ 12.5 µM; MIC [13]: 25 µM; MIC50 [14]: ≤ 25 µM; MIC [14]: 50 µM; mortality at 24 h, 13.6 ug/ml [19]: 0%; mortality at 48 h, 13.6 ug/ml [20]: 0%; mortality at 72 h, 13.6 ug/ml [21]: 0%; mortality at 96 h, 13.6 ug/ml [22]: 0%
